Measured values from ChEMBL document CHEMBL1128739, “Structure-activity relationships in the 8-amino-6,7,8,9-tetrahydro-3H-benz[e]indole ring system. 2. Effects of 8-amino nitrogen substitution on serotonin receptor binding and pharmacology” (J Med Chem, 1995).
Activity calls are given as the source filed them. No cut-off for these calls is given here.

What was measured:
Rattus norvegicus [1] = test: In vivo changes in different brain area levels of 5-HTP in reserpinized rat corpus striatum.; type: functional
In short: (§1)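 Male Sprague-Dawley rats (200-300 g) pretreated with reserpine 5 mg/kg sc 18 h before. Injection volume 5 mL/kg at neutral pH. Brain-region 5-HTP measured by HPLC with electrochemical detection. Dose-response curves used four to six doses, n = 4.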

Rattus norvegicus [2] = test: In vivo changes in different brain area levels of 5-HTP in reserpinized rat limbic system.; type: functional; in short: as §1
D(3) dopamine receptor = D(3) dopamine receptor (Rattus norvegicus, UniProt P19020); test: In vitro binding affinity against cloned mammalian Dopamine receptor D3 expressed in CHO cells by, using [3H]-spiperone as radioligand; type: cell-based; details: read-out: Ki
Sequence of D(3) dopamine receptor (P19020 whole entry): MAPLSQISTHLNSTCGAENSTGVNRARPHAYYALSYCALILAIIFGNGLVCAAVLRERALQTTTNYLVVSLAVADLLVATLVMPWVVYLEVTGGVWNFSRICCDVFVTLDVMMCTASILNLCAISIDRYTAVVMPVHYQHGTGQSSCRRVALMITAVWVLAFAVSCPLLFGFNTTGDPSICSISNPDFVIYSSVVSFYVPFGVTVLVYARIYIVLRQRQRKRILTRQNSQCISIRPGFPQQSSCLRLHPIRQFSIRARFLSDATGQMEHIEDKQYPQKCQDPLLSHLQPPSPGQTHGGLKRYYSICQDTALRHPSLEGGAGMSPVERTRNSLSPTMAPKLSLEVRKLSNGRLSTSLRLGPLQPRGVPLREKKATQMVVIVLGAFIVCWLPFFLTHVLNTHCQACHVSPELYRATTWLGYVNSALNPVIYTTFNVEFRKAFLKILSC

Rattus norvegicus [3] = test: The compound was tested in vivo for biochemical effect against the changes in different brain area levels of DOPA in reserpinized rat corpus striatum at dose 3.1 uM/kg; Inactive; type: functional, organism-based
In short: (§2)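 Male Sprague-Dawley rats (200-300 g) pretreated with reserpine 5 mg/kg sc 18 h before. Injection volume 5 mL/kg, test solutions at neutral pH. DOPA and 5-HTP in limbic system, striatum and hemispheres measured by HPLC with electrochemical detection. Dose-response curves from four to six dose levels (n = 4) per brain area.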

[4] = molecular target: T1, 5-hydroxytryptamine receptor 1B (Homo sapiens, UniProt P28222); test: In vitro binding affinity against cloned mammalian 5-hydroxytryptamine 1D receptor beta expressed in CHO cells, by using [3H]5-HT as radioligand; type: cell-based
T1 sequence (P28222 whole entry): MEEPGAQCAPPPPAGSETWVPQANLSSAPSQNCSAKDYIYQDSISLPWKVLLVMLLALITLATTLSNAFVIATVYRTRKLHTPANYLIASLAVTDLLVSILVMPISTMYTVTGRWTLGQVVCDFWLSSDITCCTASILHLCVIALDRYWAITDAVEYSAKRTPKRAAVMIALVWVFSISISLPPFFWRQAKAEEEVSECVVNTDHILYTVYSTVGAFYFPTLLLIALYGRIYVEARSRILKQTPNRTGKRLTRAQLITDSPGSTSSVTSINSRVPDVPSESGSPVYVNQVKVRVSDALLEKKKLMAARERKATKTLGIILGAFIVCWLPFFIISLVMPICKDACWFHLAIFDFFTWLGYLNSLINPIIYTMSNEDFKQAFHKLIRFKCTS
In short: (§3)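 Membranes from CHO cells stably expressing the cloned receptor, made by mechanical disruption in ice-cold Tris/EDTA/EGTA pH 7.4 and differential centrifugation. [3H]serotonin at 1.7 nM in 50 mM Tris, 5 mM MgCl2, 0.1% ascorbic acid, pH 7.4. 11 drug concentrations in duplicate, 1 h at room temperature protected from light, then filtration. Excess serotonin defines nonspecific binding. One-site IC50 fit, Ki by Cheng-Prusoff.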

[5] = molecular target: 5-hydroxytryptamine receptor 1D (Homo sapiens, UniProt P28221); test: In vitro binding affinity against cloned mammalian 5-hydroxytryptamine 1D receptor alpha expressed in CHO cells, by using [3H]5-HT as radioligand; type: cell-based
Sequence of 5-hydroxytryptamine receptor 1D (P28221 whole entry): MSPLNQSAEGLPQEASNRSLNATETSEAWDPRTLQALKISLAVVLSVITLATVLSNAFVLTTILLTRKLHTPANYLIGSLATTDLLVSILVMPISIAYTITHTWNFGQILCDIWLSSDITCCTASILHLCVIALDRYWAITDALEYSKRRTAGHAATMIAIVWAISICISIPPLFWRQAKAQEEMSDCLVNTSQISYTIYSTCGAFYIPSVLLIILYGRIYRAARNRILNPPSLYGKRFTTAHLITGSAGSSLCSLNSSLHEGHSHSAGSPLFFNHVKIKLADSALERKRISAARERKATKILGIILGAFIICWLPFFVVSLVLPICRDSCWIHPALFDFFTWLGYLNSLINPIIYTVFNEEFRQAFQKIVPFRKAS
In short: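 Competition binding on CHO-cell membranes (20-60 μg protein) in 50 mM Tris, 5 mM MgCl2, 0.1% ascorbic acid, pH 7.4. Nonspecific binding defined with excess serotonin. 11 drug concentrations, each in duplicate. Incubated 1 h at room temperature, protected from light, then filtered and scintillation counted. IC50 taken from a one-site fit; Ki by Cheng-Prusoff.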

Rattus norvegicus [6] = test: The compound was tested in vivo for biochemical effect against the changes in different brain area levels of DOPA in reserpinized rat hemispheres (mainly cortex)at dose 3.1 uM/kg; Inactive; type: functional, organism-based; in short: as §2
Rattus norvegicus [7] = test: The compound was tested in vivo for biochemical effect against the changes in different brain area levels of DOPA in reserpinized rat limbic system at dose 3.1 uM/kg; Inactive; type: functional, organism-based; in short: as §2
Rattus norvegicus [8] = test: In vivo for biochemical effect against brain area levels of 5-HTP in reserpinized rat hemispheres (mainly cortex).; type: functional; in short: as §2
Rattus norvegicus [9] = test: The compound was tested in vivo for biochemical effect against the changes in different brain area levels of DOPA in reserpinized rat hemispheres (mainly cortex)at dose 12.5 uM/kg; inactive; type: functional, organism-based; in short: as §2
D(2) dopamine receptor [10] = molecular target: T2, D(2) dopamine receptor (Rattus norvegicus, UniProt P61169); test: Binding affinity rat Dopamine receptor D2 expressed in CHO-K1 cells by [3H]U-86170 displacement.; type: cell-based
T2 sequence (P61169 whole entry): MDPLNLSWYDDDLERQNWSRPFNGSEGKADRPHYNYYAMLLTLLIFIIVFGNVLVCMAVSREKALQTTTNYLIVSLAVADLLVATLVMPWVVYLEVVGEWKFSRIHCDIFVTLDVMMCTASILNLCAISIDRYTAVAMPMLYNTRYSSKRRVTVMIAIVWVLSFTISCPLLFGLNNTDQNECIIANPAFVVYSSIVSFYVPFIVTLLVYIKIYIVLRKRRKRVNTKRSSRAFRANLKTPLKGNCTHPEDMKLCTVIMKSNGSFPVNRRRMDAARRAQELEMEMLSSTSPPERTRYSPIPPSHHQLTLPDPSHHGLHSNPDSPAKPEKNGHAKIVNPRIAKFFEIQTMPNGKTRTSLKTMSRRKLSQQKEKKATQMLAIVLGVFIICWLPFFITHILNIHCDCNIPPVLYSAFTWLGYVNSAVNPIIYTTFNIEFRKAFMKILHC

Rattus norvegicus [11] = test: The compound was tested in vivo for biochemical effect against the changes in different brain area levels of DOPA in reserpinized rat corpus striatum; type: functional; in short: as §2
Rattus norvegicus [12] = test: The compound was tested in vivo for biochemical effect against the changes in different brain area levels of DOPA in reserpinized rat limbic system; type: functional
In short: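 Rats (male Sprague-Dawley, 200-300 g) received reserpine 5 mg/kg sc 18 h before. Injections 5 mL/kg at neutral pH. DOPA accumulation measured by HPLC with electrochemical detection as an index of DA or NE synthesis rate. Four to six dose levels, n = 4. ED50 from a sigmoidal fit.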

[13] = molecular target: T1, 5-hydroxytryptamine receptor 1B; test: The compound was tested in vitro for binding affinity against cloned mammalian 5-hydroxytryptamine 1D receptor beta expressed in CHO cells, by using [3H]5-HT as radioligand; type: cell-based; parameters: concentration or dose not given beside the values; details: concentration not given here; in short: as §3
D(2) dopamine receptor [14] = molecular target: T2, D(2) dopamine receptor; test: In vitro binding affinity against cloned mammalian Dopamine receptor D2 expressed in CHO cells using [3H]U-86170 as radioligand; type: cell-based; details: read-out: Ki
In short: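 Membranes from CHO cells (20-60 μg protein) in 20 mM HEPES, 10 mM MgSO4, pH 7.4. Nonspecific binding defined with excess haloperidol. 11 concentrations, each in duplicate. Incubated 1 h at room temperature, then filtered and counted. IC50 from a one-site competition fit, converted to Ki by Cheng-Prusoff.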

Rattus norvegicus [15] = test: The compound was tested in vivo for biochemical effect against the changes in different brain area levels of DOPA in reserpinized rat corpus striatum at dose 12.5 uM/kg; Partial effect; type: functional, organism-based; in short: as §2
Rattus norvegicus [16] = test: (§4) The compound was tested in vivo for biochemical effect against the changes in different brain area levels of DOPA in reserpinized rat limbic system at dose 12.5 uM/kg; Partial effect; type: functional, organism-based
Rattus norvegicus [17] = test: The compound was tested in vivo for biochemical effect against the changes in different brain area levels of DOPA in reserpinized rat hemispheres (mainly cortex)at dose 12.5 uM/kg; Inactive; type: functional, organism-based
[18] = molecular target: D(3) dopamine receptor (Rattus norvegicus) (UniProt P19020); test: The compound was tested in vitro for binding affinity against cloned mammalian Dopamine receptor D3 expressed in CHO cells by, using [3H]spiperone as radioligand; inactive at 10E-6 M; type: cell-based
Sequence of D(3) dopamine receptor (Rattus norvegicus) (P19020 whole entry): as the sequence (P19020 whole entry) above

Rattus norvegicus [19] = test: as §4; type: functional, organism-based; in short: as §2; remark: listed apart in the source
Rattus norvegicus [20] = test: The compound was tested in vivo for biochemical effect against the changes in different brain area levels of DOPA in reserpinized rat corpus striatum at dose 12.5 uM/kg; Inactive; type: functional, organism-based; in short: as §2
Rattus norvegicus [21] = test: The compound was tested in vivo for biochemical effect against the changes in different brain area levels of DOPA in reserpinized rat corpus striatum at dose 3.1 umol/kg; Partial effect; type: functional, organism-based; in short: as §2
Rattus norvegicus [22] = test: The compound was tested in vivo for biochemical effect against the changes in different brain area levels of DOPA in reserpinized rat limbic system at dose 3.1 umol/kg; Partial effect; type: functional, organism-based; in short: as §2
Rattus norvegicus [23] = test: The compound was tested in vivo for biochemical effect against the changes in different brain area levels of DOPA in reserpinized rat hemispheres (mainly cortex)at dose 3.1 umol/kg; Inactive; type: functional, organism-based; in short: as §2
Rattus norvegicus [24] = test: The compound was tested in vivo for biochemical effect against the changes in different brain area levels of DOPA in reserpinized rat hemispheres (mainly cortex)at does 12.5 uM/kg; Inactive; type: functional, organism-based; in short: as §2
Rattus norvegicus [25] = test: The compound was tested in vivo for biochemical effect against the changes in different brain area levels of DOPA in reserpinized rat limbic system at does 12.5 uM/kg; Partial effect; type: functional, organism-based; in short: as §2
Rattus norvegicus [26] = test: The compound was tested in vivo for biochemical effect against the changes in different brain area levels of DOPA in reserpinized rat hemispheres (mainly cortex) at dose of 3.1 micro/kg; Inactive; type: functional, organism-based; in short: as §2

SMILES	Ki (D(3) dopamine receptor) [nM]	Ki [4] [nM]	Ki [5] [nM]	Ki (D(2) dopamine receptor [10]) [nM]	Ki (D(2) dopamine receptor [14]) [nM]	further results
CCCN(CC1CC1)C1CCc2ccc3[nH]cc(C=O)c3c2C1 (stereo unspecified)	164	196	24			ED50 (Rattus norvegicus [1]): 0.33 µmol/kg; ED50 (Rattus norvegicus [2]): 0.23 µmol/kg; ED50 (Rattus norvegicus [3]): inactive; ED50 (Rattus norvegicus [6]): inactive; ED50 (Rattus norvegicus [7]): inactive; ED50 (Rattus norvegicus [8]): 0.34 µmol/kg
CN(C)[C@@H]1CCc2ccc3[nH]ccc3c2C1	270	228				
CCCN(CC1CC1)C1CCc2ccc3[nH]ccc3c2C1 (stereo unspecified)	50		75	33		ED50 (Rattus norvegicus [1]): 0.11 µmol/kg; ED50 (Rattus norvegicus [2]): 0.11 µmol/kg; ED50 (Rattus norvegicus [9]): inactive; ED50 (Rattus norvegicus [11]): 1.4 µmol/kg; ED50 (Rattus norvegicus [12]): 1.18 µmol/kg; inhibition [13]: < 45%; ED50 (Rattus norvegicus [8]): 0.18 µmol/kg
O=Cc1c[nH]c2ccc3c(c12)CC(N1CCCCCC1)CC3 (stereo unspecified)					> 1000	
CCCN(CCCc1ccccc1)C1CCc2ccc3[nH]cc(C=O)c3c2C1 (stereo unspecified)	42	11	2		13	
CCCN(C)C1CCc2ccc3[nH]cc(C=O)c3c2C1 (stereo unspecified)	258	109	16		151	
CCCN(CCc1cccs1)C1CCc2ccc3[nH]cc(C=O)c3c2C1 (stereo unspecified)	48	46	2		25	ED50 (Rattus norvegicus [1]): 0.044 µmol/kg; ED50 (Rattus norvegicus [2]): 0.082 µmol/kg; ED50 (Rattus norvegicus [15]): Weak activity; ED50 (Rattus norvegicus [16]): Weak activity; ED50 (Rattus norvegicus [17]): inactive; ED50 (Rattus norvegicus [8]): 0.11 µmol/kg
CCCN(CCC)CC1CCc2ccc3[nH]ccc3c2C1 (stereo unspecified)				> 1000		
CN(C)C1CCc2ccc3[nH]ccc3c2C1 (stereo unspecified)	383	270				
c1cc2c3c(ccc2[nH]1)CCC(N1CCCCCC1)C3 (stereo unspecified)			340	100		inhibition [13]: < 45%; inhibition [18]: < 45%
CCCN(CCc1ccccc1)C1CCc2ccc3[nH]cc(C=O)c3c2C1 (stereo unspecified)	81	56	2.8		62	
CCCN(CCCCN1C(=O)CC(C)(C)CC1=O)C1CCc2ccc3[nH]ccc3c2C1 (stereo unspecified)	29	224	26	15		
CCCN(CCC)C1CCc2ccc3[nH]ccc3c2C1 (stereo unspecified)			39			
CCCN(CCc1ccccc1)C1CCc2ccc3[nH]ccc3c2C1 (stereo unspecified)	18	249	7.4		5.5	
C=CCN(CCC)C1CCc2ccc3[nH]cc(C=O)c3c2C1 (stereo unspecified)	130	49			59	ED50 (Rattus norvegicus [1]): 0.16 µmol/kg; ED50 (Rattus norvegicus [2]): 0.19 µmol/kg; ED50 (Rattus norvegicus [19]): Weak activity; ED50 (Rattus norvegicus [20]): inactive; ED50 (Rattus norvegicus [17]): inactive; ED50 (Rattus norvegicus [8]): 0.19 µmol/kg
CCCN(CC(C)C)[C@@H]1CCc2ccc3[nH]cc(C=O)c3c2C1	100		6.5		28	
CCCN(CCC)[C@@H]1CCc2ccc3[nH]cc(C=O)c3c2C1						ED50 (Rattus norvegicus [21]): Weak activity; ED50 (Rattus norvegicus [22]): Weak activity; ED50 (Rattus norvegicus [23]): inactive
CCCN(CCCOc1cccc(Cl)c1)C1CCc2ccc3[nH]ccc3c2C1 (stereo unspecified)	20	243	13	15		
CCCN(CCc1cccs1)C1CCc2ccc3[nH]ccc3c2C1 (stereo unspecified)	5.5		13	5.5		inhibition [13]: < 45%
CCCN(CCCCN1C(=O)CC(C)(C)CC1=O)[C@@H]1CCc2ccc3[nH]ccc3c2C1				6.5		
CCCN(CCC)[C@H]1CCc2ccc3[nH]cc(C=O)c3c2C1						ED50 (Rattus norvegicus [15]): Weak activity; ED50 (Rattus norvegicus [24]): inactive; ED50 (Rattus norvegicus [25]): Weak activity
CCCN(CCCc1ccccc1OC)C1CCc2ccc3[nH]cc(C=O)c3c2C1 (stereo unspecified)	84	11	3.4		14	
CCCNC1CCc2ccc3[nH]ccc3c2C1 (stereo unspecified)	115	483	69	48		
CCCN(CCC)[C@H]1CCc2ccc3[nH]ccc3c2C1						ED50 (Rattus norvegicus [26]): inactive
CCCN(CCCCN1C(=O)CC(C)(C)CC1=O)C1CCc2ccc3[nH]cc(C=O)c3c2C1 (stereo unspecified)	450	115	9.8		136	
CCCN(C)C1CCc2ccc3[nH]ccc3c2C1 (stereo unspecified)	113		170	33		inhibition [13]: < 45%
CCCNC1CCc2ccc3[nH]cc(C=O)c3c2C1 (stereo unspecified)		227	27		60	
CCCN(CCCc1ccccc1OC)C1CCc2ccc3[nH]ccc3c2C1 (stereo unspecified)	10	40	2.5	4.8		
